Only some compounds are listed: those with a hit (about 4.8% of all), similar ones and a draw of the others.
UCH37 inh: inhibitors of human deubiquitinating enzyme UCH37 | inhibition, % (test concentration not listed) | Q9Y5K5 | purified proteasome/UCH37, Ub-AMC cleavage fluorescence | 330,000 tested, 0.33% active;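 active = mean inhibition over replicate wells above about 20%, limit read from the data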;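 note: 0% = compound-free wells with enzyme and 100% = wells lacking proteasome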
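Reagent: Ub-AMC substrate; assay system: Proteasome-associated human UCH37 deubiquitinase; controls: no-proteasome and no-compound wells; read-out: % inhibition of Ub-AMC cleavage fluorescence; timing: 30 min preincubation with enzyme, 25 min cleavage at room temperature; signal: AMC fluorescence from Ub-AMC cleavage, excitation 355 nm, emission 460 nm; buffer or medium: Tris-HCl pH 7.4 plus ovalbumin, ATP-MgCl2, DTT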
NALP3 yeast inh: NALP3 inhibition in yeast; inhibition, % at 10 µM; 330,000 tested, 0.39% active; Yeast reconstituted NLRP3/ASC/caspase-1, beta-gal luminescence, 24 h;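 active = inhibition of 50% or more; inactive = inhibition below 50%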;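 note: plate controls were induced DMSO wells for no effect and uninduced yeast grown without galactose for full effect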
NALP1 yeast inh: inhibitors of NALP1 inflammasome in yeast. inhibition, % at 10 µM. 280,000 tested, 0.61% active. S. cerevisiae NALP1/ASC/caspase-1 growth, X-gal OD620, 72 h; in the data active = inhibition mostly above about 24%, no sharp cut-off; inactive = mostly below about 32%
ALR H2O2 inh: inhibitors of human sulfhydryl oxidase ALR | P55789 | AID 485317 | 290,000 tested, 3.8% active | purified ALR, DTT oxidation, H2O2 HRP-luminol luminescence | inhibition, % (no concentration beside the values);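 active = mean replicate inhibition above about 79%, with every replicate also reaching it, limit read from the data; inconclusive = only one of the two criteria met; inactive = mean below limit and not every replicate reaching it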
Target sequence (P55789 whole entry, looked up): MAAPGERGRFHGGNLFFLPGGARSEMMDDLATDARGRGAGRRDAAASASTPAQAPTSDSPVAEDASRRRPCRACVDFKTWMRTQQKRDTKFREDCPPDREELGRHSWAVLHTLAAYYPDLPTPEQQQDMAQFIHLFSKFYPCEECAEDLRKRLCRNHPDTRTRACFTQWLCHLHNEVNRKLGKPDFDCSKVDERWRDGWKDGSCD
ATG4B inhibitor: inhibitors of human ATG4B cysteine protease; inhibition, % at 8.33 µM; AID 504462; ATG4B cleavage of LC3-PLA2, NBD-HPC fluorescence, 1 h; Q9Y4P1; 340,000 tested, 0.51% active; in the data active = inhibition above about 40%
Target sequence (Q9Y4P1 whole entry, looked up): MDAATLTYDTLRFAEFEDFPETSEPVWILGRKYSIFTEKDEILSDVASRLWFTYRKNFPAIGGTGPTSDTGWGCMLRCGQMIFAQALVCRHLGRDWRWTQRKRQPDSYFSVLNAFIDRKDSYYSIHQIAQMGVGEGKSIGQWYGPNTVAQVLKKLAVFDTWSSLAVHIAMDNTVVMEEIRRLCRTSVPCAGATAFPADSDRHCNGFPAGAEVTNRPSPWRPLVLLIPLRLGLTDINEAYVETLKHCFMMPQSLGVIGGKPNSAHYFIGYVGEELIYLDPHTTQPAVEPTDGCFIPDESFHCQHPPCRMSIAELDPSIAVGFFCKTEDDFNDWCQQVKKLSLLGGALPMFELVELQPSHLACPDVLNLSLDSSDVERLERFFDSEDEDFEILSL
Calb FLC: C. albicans growth modulation with fluconazole. AID 1979. 300,000 tested, 0.57% active. growth inhibition, % (test concentration not listed). C. albicans CaCi-2 + fluconazole, Alamar Blue growth, 48 h;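 active = growth inhibition above about 58% in most replicates, limit read from the data, passing the limit was not always enough; inconclusive = exactly half the replicates above a set limit; inactive = most replicates below a set limit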;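 note: all wells also contain fluconazole at 8 µg/ml as a sub-toxic cotreatment; 0% = median of DMSO wells and 100% = median of geldanamycin control wells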
* marks the source's active call; other numbers are inactive results; i = inactive; ? = inconclusive; / = not tested or not shown.

SMILES	UCH37 inh	NALP3 yeast inh	NALP1 yeast inh	ALR H2O2 inh	ATG4B inhibitor	Calb FLC
COc1ccc(/C=N/NC(=O)c2cccnc2)cc1	/	14	34	-13	-13	-1
COc1cc(CNc2ccc(O)cc2)cc(Br)c1OCc1ccccc1	0	33	-14	30	-2	25
COc1ccccc1C(=O)NN=C(C)c1cccnc1	2	/	/	/	/	/
COc1ccc(/C=C(\C#N)C(=O)NCc2ccccc2)cc1	2	18	0	-10	-10	7
CCN(CCCNC(=O)C1CCC(=O)N1Cc1ccccc1Cl)c1cccc(C)c1 (stereo not given)	4	9	-11	99*	7	-3
CC(C)[C@H](N)C(=O)NCC1CCC(C(=O)N[C@@H](Cc2ccccc2)C(=O)O)CC1 (stereo not given in full)	1	/	/	/	/	/
Cc1nnsc1C(=O)N1CCCC(Nc2ccc(C(C)C)cc2)C1 (stereo not given)	2	16	19	72	2	-11
Oc1c(CN2CCc3ccccc3C2)cc(Cl)c2cccnc12	4	28	-6	-55	33	83*
CCCCNC(=O)C(=O)NN=Cc1ccc(OCc2ccccc2)cc1	-1	/	/	/	/	/
Cc1ccccc1CN(C)C(=O)COC(=O)CSc1ccc([N+](=O)[O-])cc1	5	15	/	99*	3	3
Cc1ccc(NC(=S)NCCN2CCOCC2)cc1C	0	16	9	-3	-1	3
Cc1cccc(C(=O)N2CCCC(Nc3ccc(F)c(F)c3)C2)n1 (stereo not given)	1	12	3	45	23	-4
O=C(O/N=C1\CCCc2ccccc21)c1cccc(Cl)c1	/	11	/	0	32	-12
COc1ccc(C(=O)C(C=NO)=NNc2ccc(F)cc2)cc1	7	/	/	/	/	/
C=C(C)C1CC=C(C)C(=NNC(=O)CCCNc2cccc(C)c2)C1 (stereo not given)	2	/	/	/	/	/
CCCC(=O)Nc1ccc(Nc2ccccc2)cc1	1	45	41	99*	-2	-11
CC(=O)N1CCC2(CC1)CC(=NNC(=S)Nc1ccc(C)cc1)c1cc(O)ccc1O2	-50	/	/	/	/	/
Cc1ccccc1NC(=O)c1ccc2c(c1)N(C)CCS2	-5	28	9	98*	-10	-25
CN(C)c1ccc(NC2=C([N+](=O)[O-])CS(=O)(=O)C2)cc1	7	13	-5	99*	-11	1
CCCC(=O)NC(c1ccc(C(C)C)cc1)c1ccc2cccnc2c1O (stereo not given)	/	23	-23	-19	5	89*
c1cc(CNc2ccc(N3CCOCC3)cc2)ccn1	2	9	-10	99*	-2	-2
CN1CCN(CCCNC(=O)c2ccc3c(c2)N(Cc2ccc(F)cc2)CCS3)CC1	i	6	27	99*	-11	-1
CC(=O)NCCOC(=O)Nc1sc(=S)n(C)c1C	3	12	5	43	-8	-8
OC(COc1ccccc1F)CN1CCC(Cc2ccccc2)CC1 (stereo not given)	3	28	20	-1	-2	-22
CC(C)CCOCC(O)CCC(=O)NNC(=S)Nc1ccccc1 (stereo not given)	1	1	7	55	-1	-5
SMILES	UCH37 inh	NALP3 yeast inh	NALP1 yeast inh	ALR H2O2 inh	ATG4B inhibitor	Calb FLC
COc1cccc(C=NN2CCN(C3c4ccccc4-c4ccccc43)CC2)c1O	5	/	/	/	/	/
CC1N(C)c2cc(NC(=O)c3ccco3)ccc2C1(C)C (stereo not given)	0	42	1	98*	-2	-2
NS(=O)(=O)c1ccc(N=C2C(=O)Nc3ccccc32)cc1	7	-8	10	75	6	-4
CC1=C(C#N)c2nc(N)c(C#N)c(C)c2/C1=C\c1ccc(-c2ccccc2C(=O)O)o1	22*	/	-12	/	14	54
O=C(CSc1nnc(-c2ccncc2)n1Cc1ccco1)Nc1nccs1	5	1	31	-11	-9	-8
COc1cc(C=NNc2nc(N3CCCCC3)nc(N3CCCCC3)n2)ccc1OC(=O)c1ccco1	1	/	/	/	/	/
CC(C)(C)c1ccc(C(=O)C2CCCN(C(=O)CN3CCCC3=O)C2)cc1 (stereo not given)	1	4	-5	-3	12	-12
S=c1[nH]nc(COc2ccc(Cl)cc2Cl)n1-c1ccccc1	2	3	-11	84*	3	-9
COC(=O)c1ccc(C2C(C(=O)c3ccc(C)o3)=C(O)C(=O)N2c2cc(C)on2)cc1 (stereo not given)	4	15	13	91*	-5	15
O=C(NC1CCCCC1)C(c1ccc2ncccc2c1)N(Cc1ccc(F)cc1)C(=O)c1ccc2c(c1)OCCO2 (stereo not given)	1	-11	5	1	-19	87*
O=C(N/N=C\c1c(O)ccc2ccccc12)c1cncc(Br)c1	/	38	0	-63	-2	82*
CN1C(c2ccc(F)cc2)=CS/C1=C(/C#N)c1nnc(N2CCOCC2)n1-c1ccccc1	-5	-11	38	98*	11	1
CC(C)(C)OC(=O)N1CCN(C(=O)c2ncn(Cc3ccccc3)c2C(=O)N2CCN(C(=O)OC(C)(C)C)CC2)CC1	29*	4	/	4	-14	/
O=C(NN=Cc1ccncc1)c1cc([N+](=O)[O-])cc([N+](=O)[O-])c1	4	/	/	/	/	/
COc1ccc(C(=O)NN=C(C)c2cccc(NC(=O)c3ccncc3)c2)cc1OC	3	/	/	/	/	/
COc1ccc(/C=C/c2cc(-c3ccc(C)cc3)o[n+]2C)cc1	-59	22	6	6	14	90*
O=C(O)C1CCCCC1C(=O)Nc1ccccc1Nc1ccccc1 (stereo not given)	1	11	/	99*	7	-2
COc1ccccc1OCC(=O)N1CCCC(Nc2ccc(C)c(C)c2)C1 (stereo not given)	-1	2	16	98*	2	11
O=c1[nH]c(=O)c2nnc(N/N=C/c3ccccc3F)nc2[nH]1	/	11	/	16	-4	1
Cc1c(NC(=O)CSc2nc3ccccc3s2)c(=O)n(-c2ccccc2)n1C	0	14	16	99*	19	19
CN(C)c1ccc(/C=C(\NC(=O)c2ccccc2)C(=O)N/N=C/c2ccc(C(=O)O)cc2)cc1	/	11	1	/	-4	14
CC1(C)Cc2ccccc2C(C(=NNc2cccc(Cl)c2)C(N)=O)=N1	1	/	/	/	/	/
Oc1ccc(/C=N/N(c2ccccc2)c2ccccc2)c(O)c1O	/	20	-13	/	/	113*
S=C(NCCCN1CCN(CCCNC(=S)NC2CCCCC2)CC1)NC1CCCCC1	1	/	/	/	-3	/
CCN(C(=O)CSc1nnc(Cc2ccccc2F)n1N)C1CCS(=O)(=O)C1 (stereo not given)	27*	18	7	/	-10	3
SMILES	UCH37 inh	NALP3 yeast inh	NALP1 yeast inh	ALR H2O2 inh	ATG4B inhibitor	Calb FLC
Cc1ccc(C=Nn2c(C)n[nH]c2=S)o1	8	/	/	/	/	/
CCCCn1c(SCC(=O)c2ccc(O)c(O)c2)nc2ccsc2c1=O	4	7	26	/	8	107*
N=C1/C(=C\c2ccc(OC(=O)c3ccc(F)cc3)cc2)C(=O)N=C2SC(N3CCOCC3)=NN12	13	14	15	95*	-6	-8
COc1cc(OC)c(NC(C)C(=O)N2CCCC2)cc1Cl (stereo not given)	1	-2	0	79*	-6	13
CC(Oc1ccc(Br)cc1)C(=O)N(C)CC(=O)Nc1ccc(N2CCOCC2)cc1 (stereo not given)	-2	-7	/	99*	-10	6
COc1ccccc1C=NNC(=O)c1ccc(N(C)S(=O)(=O)c2ccccc2)cc1	3	/	/	/	/	/

Bioassay records as filed in PubChem BioAssay.
